Data set [1] addresses T1, Indoleamine 2,3-dioxygenase 1 (Homo sapiens, UniProt P14902). The data set can be described thus: Inhibition of human IDO1 expressed in HEK293 cells assessed as kynurenine release after 5 hrs by spectrophotometry. Format: cell-based.
Data set [2] concerns the target T1, Indoleamine 2,3-dioxygenase 1. Briefly: Uncompetitive inhibition of human recombinant IDO1 using L-tryptophan as substrate. The procedure, abridged: (§1)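 Reversibility and inhibition mode taken from kinetic graphical plots of recombinant human IDO-1 activity. The enzyme assay used a methylene blue/ascorbate regeneration system. Ki derived by plotting [S]/V against inhibitor concentration.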
Target sequence in this assay (P14902 whole entry): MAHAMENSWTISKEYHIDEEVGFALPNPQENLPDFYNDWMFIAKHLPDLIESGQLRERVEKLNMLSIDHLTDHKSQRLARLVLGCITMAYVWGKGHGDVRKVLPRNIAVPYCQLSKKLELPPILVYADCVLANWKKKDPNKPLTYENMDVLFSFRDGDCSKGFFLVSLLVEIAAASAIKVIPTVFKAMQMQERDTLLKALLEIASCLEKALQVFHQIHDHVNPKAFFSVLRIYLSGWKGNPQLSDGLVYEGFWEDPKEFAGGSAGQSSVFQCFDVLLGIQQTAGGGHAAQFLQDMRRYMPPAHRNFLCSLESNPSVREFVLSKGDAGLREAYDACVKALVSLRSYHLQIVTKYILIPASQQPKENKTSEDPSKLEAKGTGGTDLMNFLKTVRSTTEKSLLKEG

For data set [3], the system named is Mus musculus. The data set can be described thus: Upregulation of IDO1 expression in cytoplasm of C57BL/6 mouse tumor allografted with mouse LLC cells at 200 mg/kg, po qd after 14 days by immunohistochemical analysis. More on the design: dose 200 mg/kg. Format: functional, organism-based. The procedure, abridged: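 LLC allografts in C57BL/6 mice, sc at 2 × 10^6 cells. Oral dosing once daily at 200 mg/kg or 0.5% CMC vehicle from 5 mm tumor diameter for 14 days. Tumors and TDLNs cut into 5 μm sections with heat antigen retrieval. Rabbit Foxp3 Ab (1/100) or mouse IDO-1 Ab (1/50) applied 1 h, then Alexa Fluor secondary 30 min. Nuclei counterstained; imaged at ×200.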

The test system of data set [4] is Mus musculus. The data set can be described thus: In vivo inhibition of IDO1 in C57BL/6 mouse allografted with mouse LLC cells assessed as kynurenine to tryptophan ratio in plasma at 200 mg/kg, po qd after 14 days by HPLC analysis relative to control. Format: functional, organism-based. More on the design: dose 200 mg/kg. Put shortly:
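C57BL/6 mice, 8 weeks old, given 2 × 10^6 LLC cells sc in right forelimb and randomized to three groups. Oral dosing once daily from 5 mm tumor diameter with 0.5% CMC vehicle or 200 mg/kg. Plasma taken after 14 days. Trp and Kyn measured by HPLC and Kyn/Trp ratio calculated, n = 9−10. One-way ANOVA against vehicle.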

The subject of data set [5] is Lewis lung carcinoma cell line. Briefly: Antitumor activity against mouse LLC cells allografted in C57BL/6 mouse assessed as reduction in tumor volume at 200 mg/kg, po qd after 14 days. Conditions: 336 h, read-out: TGI. In kind it is functional.
In data set [6] the target is T1, Indoleamine 2,3-dioxygenase 1. Briefly: Binding affinity to human IDO1 by SPR assay. Put shortly: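 SPR at 25 °C on purified human IDO-1 immobilized on a CM5 sensor chip, compound injected at a series of concentrations. Running buffer PBS with 0.1% dodecylmaltoside, 0.05 mM EDTA and 5% DMSO, pH 7.4. KD taken as the equilibrium dissociation constant from instrument evaluation.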
A general note: Surface plasmon resonance follows binding to a sensor surface in real time, without labels.
Target sequence in this assay (P14902 whole entry): as above

The nature of data set [7]: DPPH radical scavenging activity assessed as reducing ability at 5 to 160 uM after 30 mins by spectrophotometry. The settings on record: 0.5 h. On the technique in general: Loss of DPPH colour is used to gauge radical scavenging.
For data set [8], the system named is Mus musculus. Briefly: Reduction of Foxp3 expression in nucleus of C57BL/6 mouse tumor allografted with mouse LLC cells at 200 mg/kg, po qd after 14 days by immunohistochemical analysis.
Data set [9] addresses T1, Indoleamine 2,3-dioxygenase 1. Briefly: Mixed competitive inhibition of human recombinant IDO1 using L-tryptophan as substrate. Put shortly:
as §1
Target sequence in this assay (P14902 whole entry): as above

For data set [10] the target is unchanged. Briefly: Competitive inhibition of human recombinant IDO1 using L-tryptophan as substrate.
Target sequence in this assay (P14902 whole entry, looked up): as the sequence (P14902 whole entry) above
Data set [11] has the same target. The data set can be described thus: Inhibition of human recombinant IDO1 using L-tryptophan as substrate.
Target sequence in this assay (P14902 whole entry): as above
The nature of data set [12]: DPPH radical scavenging activity assessed as reducing ability at […] after 30 mins by spectrophotometry. In kind it is physicochemical. Conditions: 0.5 h. Put shortly:
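Tryptanthrins at 5, 10, 20, 40, 80 or 160 μM in DMSO (100 μL) mixed with 100 μL DPPH radical (100 μM in ethanol, acetate-buffered pH 5.5). Absorbance at 517 nm read after 30 min gentle shaking in the dark. Ascorbic acid as reference. Triplicates.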

A word on the IC50: it is the concentration at which inhibition is half-maximal. In general, Ki refers to the dissociation constant of the complex between target and ligand, obtained from inhibition or displacement. For orientation: Kd means the constant that tells how readily two partners part at equilibrium. A lower Kd goes with higher affinity.

The source made the active and inactive calls. No cut-off for these calls is given here.

`O=C1c2ccc(Cl)cc2-n2c1nc1ccccc1c2=O`: in data set [1], the IC50 turned out to be 0.183 µM. In data set [2], the 50% inhibitory concentration (IC50) came out at 74.4 µM and the inhibition constant Ki was determined as 49.4 µM.
With `O=C1c2cc(F)ccc2-n2c1nc1ccccc1c2=O`, the result in data set [3] and in data set [8] was Active. Besides, the inhibition entry in data set [4] is “Active”. In data set [5], the inhibition in vivo at 200 mg/kg came out at 62%. In [6], this compound gave a dissociation constant Kd of 46.8 µM. The IC50 amounted to 0.023 µM in data set [1] and 0.534 µM in data set [2]. Moreover, the inhibition constant (Ki) in data set [2] amounted to 0.161 µM. Further, the Activity entry in data set [7] was “Not Active”.
With `O=C1c2ccccc2-n2c1nc1ccccc1c2=O` [TRYPTANTHRIN], the IC50 in data set [1] was 0.0537 µM; in data set [9] it was 7.15 µM. Moreover, the inhibition constant (Ki) in data set [9] was 4.81 µM. In data set [7], the Activity result is given as “Not Active”.
Take `O=C1c2cc([N+](=O)[O-])ccc2-n2c1nc1ccccc1c2=O`: in [2], the IC50 was 0.103 µM and the inhibition constant Ki stood at 0.054 µM. The Activity result in data set [7] is “Not Active”.
In the case of `O=C1c2c(Cl)cccc2-n2c1nc1ccccc1c2=O`, the IC50 in [1] is 0.0271 µM. In addition, in [2], the half-inhibitory concentration (IC50) was 8.19 µM and the Ki was found to be 9.65 µM. The Activity entry in data set [7] is on record as “Not Active”.
With `O=C1c2cc(Cn3cc(-c4ccccc4)nn3)ccc2-n2c1nc1ccc(F)cc1c2=O`, the inhibition entry in [1] and in data set [10] was “inactive” throughout.
As to `O=C1c2ccccc2N[C@H]2[C@H](O)c3cc(F)ccc3N12`, in data set [1], the IC50 came to 0.0243 µM. Also, in data set [2], the IC50 is 6.21 µM and the inhibitory constant (Ki) turned out to be 4.54 µM.
For `O=C1c2ccccc2N[C@H]2[C@H](O)c3ccccc3N12`, in that order: 0.779 µM, 16 µM and 8.58 µM.
Consider `O=C1c2cc(Br)ccc2-n2c1nc1ccccc1c2=O`, for which the IC50 in data set [1] was 0.0539 µM. Also, in [2], the 50% inhibitory concentration (IC50) came out at 0.574 µM and the inhibition constant (Ki) worked out at 0.389 µM. The Activity result in data set [7] is “Not Active”.
`O=C1c2ccccc2-n2c1nc1ccc(F)cc1c2=O`: the IC50 in data set [11] amounted to 864 µM.
As for `O=C1O[C@H]([C@@H](O)CO)C(O)=C1O` [ASCORBIC ACID], in [12], the outcome was Active.
In the case of `O=C1c2cc(F)ccc2-n2c1nc1ccc(F)cc1c2=O`, in data set [1], the half-inhibitory concentration (IC50) is 0.466 µM. Further, in [2], the IC50 is 2.72 µM and the inhibition constant Ki came to 5.48 µM.
In the case of `Cc1ccc2c(c1)C(=O)c1nc3ccccc3c(=O)n1-2`, in data set [9], the IC50 came out at 121 µM and the inhibition constant Ki was 219 µM.
For `O=C1c2cc(F)ccc2N[C@H]2[C@H](O)c3ccccc3N12`, the 50% inhibitory concentration (IC50) in [11] was 451 µM.

These data come from ChEMBL document CHEMBL3085691, “Discovery of tryptanthrin derivatives as potent inhibitors of indoleamine 2,3-dioxygenase with therapeutic activity in Lewis lung cancer (LLC) tumor-bearing mice” (J Med Chem, 2013).
